Results: ChEMBL document CHEMBL3774372, “Design, physico-chemical properties and biological evaluation of some new N-[(phenoxy)alkyl]- and N-{2-[2-(phenoxy)ethoxy]ethyl}aminoalkanols as anticonvulsant agents” (Bioorg Med Chem, 2016)
The source made the active and inactive calls.

Experiments:
[1] = target: D(1B) dopamine receptor (Homo sapiens) (UniProt P21918); assay: Displacement of [3H]SCH23390 from human recombinant Dopamine D5 receptor expressed in GH4 cells at 10^-5 M; assay type: cell-based
Method in brief: (§1)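 Radioligand displacement screen with the test agent at a single 10^-5 M concentration; receptor source and radioligand per target as tabulated (recombinant human cell lines or rat cerebral cortex/urinary bladder).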

[2] = tested on: Rattus norvegicus; assay: Anticonvulsant activity in pilocarpine-induced status epilepticus Sprague-Dawley rat model at 30 mg/kg, ip after 4 hrs during post stage 3 seizure; assay type: functional, organism-based
Method in brief: (§2)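 Rats given pilocarpine 50 mg/kg ip and observed to first convulsive seizure (Racine stage 3–5, time zero); test drug then given ip in 0.5% methylcellulose. Efficacy = halting further stage 3–5 convulsive seizures; scored protected/tested, time after first stage 3 seizure.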

[3] = target: Translocator protein (Rattus norvegicus) (UniProt P16257); assay: Displacement of [3H]PK 11195 from rat heart peripheral-type benzodiazepine receptor at 10^-5 M
Method in brief: (§3)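 Radioligand binding screen run at a single test concentration of 10^-5 M. Each target used its stated receptor source (human recombinant CHO or HEK-293 cells, endogenous cell lines, or rat tissue membranes) with the listed radioligand.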

[4] = target: Galanin receptor type 1 (Homo sapiens) (UniProt P47211); assay: Displacement of [125I]galanin from human recombinant GAL1 receptor expressed in HEK293 cells at 10^-5 M; assay type: cell-based; method in brief: as §3
[5] = tested on: Mus musculus; assay: Anticonvulsant activity in mouse assessed as protection against subcutaneous pentylenetetrazol-induced seizures at 30 mg/kg, ip measured after 4 hrs; assay type: functional, organism-based
Method in brief: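 Mice dosed ip as 0.5% methylcellulose suspension; pentylenetetrazole 85 mg/kg in 0.9% NaCl injected subcutaneously into posterior midline, animals watched at least 30 min. Protection = no threshold seizure (single clonic spasm episode lasting ≥5 s); scored protected/tested.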

[6] = tested on: Rattus norvegicus; assay: Anticonvulsant activity in pilocarpine-induced status epilepticus Sprague-Dawley rat model at 30 mg/kg, ip after 2 hrs during post stage 3 seizure; assay type: functional, organism-based; method in brief: as §2
[7] = target: D(4) dopamine receptor (Homo sapiens) (UniProt P21917); assay: Displacement of [3H]methylspiperone from human recombinant Dopamine D4.4 receptor expressed in CHO cells at 10^-5 M; assay type: cell-based; method in brief: as §1
[8] = target: Glucocorticoid receptor (Homo sapiens) (UniProt P04150); assay: Displacement of [3H]dexamethasone from glucocorticoid receptor in human IM9 cells at 10^-5 M; assay type: cell-based; conditions: IM-9; method in brief: as §1
[9] = target: Sodium-dependent serotonin transporter (Homo sapiens) (UniProt P31645); assay: Displacement of [3H]imipramine from human recombinant 5-HT transporter expressed in CHO cells at 10^-5 M; assay type: cell-based; method in brief: as §1
[10] = tested on: Mus musculus; assay: Anticonvulsant activity in mouse assessed as protection against maximal electric shock-induced seizures at 30 mg/kg, ip measured after 0.5 hrs; assay type: functional, organism-based
Method in brief: (§4)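 Mice dosed ip with suspension in 0.5% methylcellulose; maximal electroshock applied at the listed time after dosing. Protection = abolition of hindlimb tonic extension component of seizure; reported as animals protected/animals tested.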

[11] = target: Cannabinoid receptor 1 (Homo sapiens) (UniProt P21554); assay: Displacement of [3H]CP 55940 from human recombinant CB1 receptor expressed in CHO cells at 10^-5 M; assay type: cell-based; method in brief: as §3
[12] = target: 5-hydroxytryptamine receptor 3A (Homo sapiens) (UniProt P46098); assay: Displacement of [3H]BRL43694 from human recombinant 5-HT3 receptor expressed in CHO cells at 10^-5 M; assay type: cell-based; method in brief: as §3
[13] = target: Adrenergic receptor alpha-1 (Rattus norvegicus) (UniProt P15823+P23944+P43140); assay: Displacement of [3H]prazosin from rat cerebral cortex Alpha-1 adrenergic receptor at 10^-5 M; assay type: tissue-based; method in brief: as §1
[14] = target: Kappa-type opioid receptor (Rattus norvegicus) (UniProt P34975); assay: Displacement of [3H]U 69593 from rat recombinant kappa-type opioid receptor expressed in CHO cells at 10^-5 M; assay type: cell-based; method in brief: as §1
[15] = target: Melanocortin receptor 4 (Homo sapiens) (UniProt P32245); assay: Displacement of [125I]NDP-alpha-MSH from human recombinant MC4 receptor expressed in CHO cells at 10^-5 M; assay type: cell-based; method in brief: as §3
[16] = target: Muscarinic acetylcholine receptor M2 (Homo sapiens) (UniProt P08172); assay: Displacement of [3H]AF-DX384 from human recombinant muscarinic M2 receptor expressed in CHO cells at 10^-5 M; assay type: cell-based; method in brief: as §3
[17] = target: Beta-1 adrenergic receptor (Homo sapiens) (UniProt P08588); assay: Displacement of [3H](-)CGP12177 from human recombinant Beta-1 adrenergic receptor expressed in HEK293 cells at 10^-5 M; assay type: cell-based; method in brief: as §3
[18] = target: Endothelin-1 receptor (Homo sapiens) (UniProt P25101); assay: Displacement of [125I]Endothelin-1 from human recombinant Endothelin-1 receptor expressed in CHO cells at 10^-5 M; assay type: cell-based; method in brief: as §3
[19] = organism: Rattus norvegicus; assay: Displacement of […] from rat cerebral cortex GABA-gated chloride channel at 10^-5 M; assay type: tissue-based; method in brief: as §3
[20] = target: 5-hydroxytryptamine receptor 2C (Homo sapiens) (UniProt P28335); assay: Displacement of [3H][…] from human recombinant 5-HT2C receptor expressed in HEK293 cells at 10^-5 M; assay type: cell-based; method in brief: as §1
[21] = target: Sodium-dependent dopamine transporter (Homo sapiens) (UniProt Q01959); assay: Displacement of [3H]BTCP from human recombinant dopamine transporter expressed in CHO cells at 10^-5 M; assay type: cell-based; method in brief: as §3
[22] = target: Substance-P receptor (Homo sapiens) (UniProt P25103); assay: Displacement of [125I]BH-SP from NK1 receptor in human U373MG cells at 10^-5 M; assay type: cell-based; conditions: U-373MG ATCC; method in brief: as §3
[23] = organism: Rattus norvegicus; assay: Displacement of [3H]alpha,beta-MeATP from rat urinary bladder P2X receptor at 10^-5 M; method in brief: as §1
[24] = tested on: U-937; assay: Displacement of [125I]TNF-alpha from TNF-alpha receptor in human U937 cells at 10^-5 M; assay type: cell-based; method in brief: as §3
[25] = tested on: Mus musculus; assay: Anticonvulsant activity in mouse assessed as protection against maximal electric shock-induced seizures at 30 mg/kg, ip measured after 4 hrs; assay type: functional, organism-based; method in brief: as §4
[26] = tested on: Rattus norvegicus; assay: Anticonvulsant activity in pilocarpine-induced status epilepticus Sprague-Dawley rat model at 30 mg/kg, ip after 1 hr during post stage 3 seizure; assay type: functional, organism-based; method in brief: as §2
[27] = target: Vasopressin V1a receptor (Homo sapiens) (UniProt P37288); assay: Displacement of [3H]AVP from human recombinant arginine vasopressin receptor 1a expressed in CHO cells at 10^-5 M; assay type: cell-based; method in brief: as §3
[28] = target: Prostaglandin E2 receptor EP4 subtype (Homo sapiens) (UniProt P35408); assay: Displacement of [3H]PGE2 from human recombinant prostanoid EP4 receptor expressed in HEK293 cells at 10^-5 M; assay type: cell-based; method in brief: as §3
[29] = tested on: CHO; assay: Displacement of [3H]DADLE from human recombinant delta-type 2 opioid receptor expressed in CHO cells at 10^-5 M; assay type: cell-based; method in brief: as §3
[30] = target: D(3) dopamine receptor (Homo sapiens) (UniProt P35462); assay: Displacement of [3H]methylspiperone from human recombinant Dopamine D3 receptor expressed in CHO cells at 10^-5 M; assay type: cell-based; method in brief: as §1
[31] = target: Muscarinic acetylcholine receptor M3 (Homo sapiens) (UniProt P20309); assay: Displacement of [3H]4-DAMP from human recombinant muscarinic M3 receptor expressed in CHO cells at 10^-5 M; assay type: cell-based; method in brief: as §3
[32] = target: 5-hydroxytryptamine receptor 2B (Homo sapiens, UniProt P41595); assay: Displacement of [125I](+/-)DOI from human recombinant 5-HT2B receptor expressed in CHO cells at 10^-5 M; assay type: cell-based

Muscarinic acetylcholine receptor M2 (Homo sapiens), sequence (P08172 whole entry): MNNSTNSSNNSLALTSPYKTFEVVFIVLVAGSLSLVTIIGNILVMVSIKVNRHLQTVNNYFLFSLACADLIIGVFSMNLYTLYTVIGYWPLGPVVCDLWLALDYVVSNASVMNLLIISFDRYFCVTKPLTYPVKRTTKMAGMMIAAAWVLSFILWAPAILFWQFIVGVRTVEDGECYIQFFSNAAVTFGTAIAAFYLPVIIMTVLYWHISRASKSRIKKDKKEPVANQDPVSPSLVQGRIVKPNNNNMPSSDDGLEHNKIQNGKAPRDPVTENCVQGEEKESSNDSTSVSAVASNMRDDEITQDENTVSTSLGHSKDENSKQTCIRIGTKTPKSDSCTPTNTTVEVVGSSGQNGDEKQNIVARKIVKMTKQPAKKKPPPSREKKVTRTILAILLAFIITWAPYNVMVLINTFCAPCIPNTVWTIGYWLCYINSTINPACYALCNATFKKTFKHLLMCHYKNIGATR
Translocator protein (Rattus norvegicus), sequence (P16257 whole entry, looked up): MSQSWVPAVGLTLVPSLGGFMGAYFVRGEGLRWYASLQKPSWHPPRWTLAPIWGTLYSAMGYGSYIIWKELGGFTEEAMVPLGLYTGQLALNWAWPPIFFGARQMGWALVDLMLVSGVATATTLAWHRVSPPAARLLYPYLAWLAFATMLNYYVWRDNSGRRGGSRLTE
Beta-1 adrenergic receptor (Homo sapiens), sequence (P08588 whole entry, looked up): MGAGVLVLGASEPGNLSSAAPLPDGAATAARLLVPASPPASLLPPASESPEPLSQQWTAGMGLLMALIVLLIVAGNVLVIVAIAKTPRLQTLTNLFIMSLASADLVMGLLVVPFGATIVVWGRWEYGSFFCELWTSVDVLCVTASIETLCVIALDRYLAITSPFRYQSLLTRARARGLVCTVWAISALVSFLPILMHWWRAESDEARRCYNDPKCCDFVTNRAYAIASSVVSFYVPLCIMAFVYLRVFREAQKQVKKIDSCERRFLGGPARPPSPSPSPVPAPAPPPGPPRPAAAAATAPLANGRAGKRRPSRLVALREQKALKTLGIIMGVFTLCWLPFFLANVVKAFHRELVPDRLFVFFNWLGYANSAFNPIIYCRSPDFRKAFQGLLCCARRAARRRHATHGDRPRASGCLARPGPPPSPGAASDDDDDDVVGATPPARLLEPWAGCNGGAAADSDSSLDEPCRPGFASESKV
Glucocorticoid receptor (Homo sapiens), sequence (P04150 whole entry): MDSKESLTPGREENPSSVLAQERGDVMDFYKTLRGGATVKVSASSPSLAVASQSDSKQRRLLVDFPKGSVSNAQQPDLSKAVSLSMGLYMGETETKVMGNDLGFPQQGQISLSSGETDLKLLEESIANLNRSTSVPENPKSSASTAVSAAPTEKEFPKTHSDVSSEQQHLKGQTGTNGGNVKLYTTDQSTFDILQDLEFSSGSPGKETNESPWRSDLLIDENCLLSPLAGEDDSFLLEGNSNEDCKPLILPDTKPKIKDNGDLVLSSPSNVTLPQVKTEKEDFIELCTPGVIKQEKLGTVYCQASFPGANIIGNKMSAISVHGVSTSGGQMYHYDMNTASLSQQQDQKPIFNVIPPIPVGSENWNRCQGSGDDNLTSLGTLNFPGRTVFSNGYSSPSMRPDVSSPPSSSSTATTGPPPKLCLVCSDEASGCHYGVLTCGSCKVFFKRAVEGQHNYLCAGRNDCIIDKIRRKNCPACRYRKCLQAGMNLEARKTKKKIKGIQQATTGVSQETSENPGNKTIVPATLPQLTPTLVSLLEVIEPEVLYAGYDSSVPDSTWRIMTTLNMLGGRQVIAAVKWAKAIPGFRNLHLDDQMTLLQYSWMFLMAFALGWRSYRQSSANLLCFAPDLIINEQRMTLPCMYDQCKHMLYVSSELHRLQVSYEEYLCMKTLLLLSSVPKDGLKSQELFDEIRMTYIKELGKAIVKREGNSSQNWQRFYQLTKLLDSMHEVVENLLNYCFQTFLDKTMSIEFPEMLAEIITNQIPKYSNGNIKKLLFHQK
Vasopressin V1a receptor (Homo sapiens), sequence (P37288 whole entry, looked up): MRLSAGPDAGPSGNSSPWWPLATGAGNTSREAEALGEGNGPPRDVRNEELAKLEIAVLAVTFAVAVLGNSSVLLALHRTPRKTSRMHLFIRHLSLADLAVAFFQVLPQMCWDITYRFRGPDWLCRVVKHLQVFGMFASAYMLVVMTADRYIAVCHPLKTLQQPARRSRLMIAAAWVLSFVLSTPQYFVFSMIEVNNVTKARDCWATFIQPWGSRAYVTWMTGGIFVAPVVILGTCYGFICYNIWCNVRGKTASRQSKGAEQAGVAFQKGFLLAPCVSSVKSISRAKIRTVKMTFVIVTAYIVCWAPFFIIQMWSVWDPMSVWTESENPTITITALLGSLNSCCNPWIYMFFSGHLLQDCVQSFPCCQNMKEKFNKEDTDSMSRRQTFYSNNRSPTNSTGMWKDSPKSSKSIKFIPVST
Endothelin-1 receptor (Homo sapiens), sequence (P25101 whole entry): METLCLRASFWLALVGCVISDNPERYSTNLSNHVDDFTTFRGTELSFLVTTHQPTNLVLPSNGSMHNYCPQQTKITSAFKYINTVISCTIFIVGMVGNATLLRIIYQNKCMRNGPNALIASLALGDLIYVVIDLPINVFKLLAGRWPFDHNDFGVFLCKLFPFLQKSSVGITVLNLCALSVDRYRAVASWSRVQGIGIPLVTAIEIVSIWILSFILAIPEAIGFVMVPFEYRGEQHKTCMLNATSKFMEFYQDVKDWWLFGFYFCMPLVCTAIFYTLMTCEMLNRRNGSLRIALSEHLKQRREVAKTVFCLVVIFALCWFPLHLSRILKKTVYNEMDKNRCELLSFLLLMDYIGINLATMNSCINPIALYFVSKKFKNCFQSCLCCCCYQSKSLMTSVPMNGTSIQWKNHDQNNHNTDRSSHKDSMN
5-hydroxytryptamine receptor 3A (Homo sapiens), sequence (P46098 whole entry): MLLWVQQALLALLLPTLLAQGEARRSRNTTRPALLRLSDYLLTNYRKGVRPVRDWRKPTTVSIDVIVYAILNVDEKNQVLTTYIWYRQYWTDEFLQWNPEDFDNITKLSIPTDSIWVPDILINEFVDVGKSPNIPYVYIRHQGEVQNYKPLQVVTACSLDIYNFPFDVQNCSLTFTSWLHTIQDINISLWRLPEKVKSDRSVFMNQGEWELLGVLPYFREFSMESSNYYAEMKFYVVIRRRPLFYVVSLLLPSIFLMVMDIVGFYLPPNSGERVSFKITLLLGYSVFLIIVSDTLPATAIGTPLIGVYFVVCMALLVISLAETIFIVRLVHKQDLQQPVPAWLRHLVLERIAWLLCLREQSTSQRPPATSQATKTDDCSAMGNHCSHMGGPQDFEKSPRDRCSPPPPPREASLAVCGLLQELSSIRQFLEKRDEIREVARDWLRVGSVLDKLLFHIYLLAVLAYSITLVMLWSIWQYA
D(4) dopamine receptor (Homo sapiens), sequence (P21917 whole entry): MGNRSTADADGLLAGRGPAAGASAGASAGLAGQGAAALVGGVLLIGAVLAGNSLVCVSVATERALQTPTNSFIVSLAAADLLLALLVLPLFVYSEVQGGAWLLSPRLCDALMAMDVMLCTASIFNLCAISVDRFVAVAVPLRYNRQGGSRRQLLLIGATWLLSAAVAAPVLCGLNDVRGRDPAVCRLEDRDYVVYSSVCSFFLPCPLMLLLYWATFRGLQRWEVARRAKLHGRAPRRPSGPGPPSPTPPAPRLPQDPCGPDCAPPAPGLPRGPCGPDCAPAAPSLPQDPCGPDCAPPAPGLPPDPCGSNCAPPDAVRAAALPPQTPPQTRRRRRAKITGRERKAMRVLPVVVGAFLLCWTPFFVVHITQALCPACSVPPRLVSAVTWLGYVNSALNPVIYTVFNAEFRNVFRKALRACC
Substance-P receptor (Homo sapiens), sequence (P25103 whole entry): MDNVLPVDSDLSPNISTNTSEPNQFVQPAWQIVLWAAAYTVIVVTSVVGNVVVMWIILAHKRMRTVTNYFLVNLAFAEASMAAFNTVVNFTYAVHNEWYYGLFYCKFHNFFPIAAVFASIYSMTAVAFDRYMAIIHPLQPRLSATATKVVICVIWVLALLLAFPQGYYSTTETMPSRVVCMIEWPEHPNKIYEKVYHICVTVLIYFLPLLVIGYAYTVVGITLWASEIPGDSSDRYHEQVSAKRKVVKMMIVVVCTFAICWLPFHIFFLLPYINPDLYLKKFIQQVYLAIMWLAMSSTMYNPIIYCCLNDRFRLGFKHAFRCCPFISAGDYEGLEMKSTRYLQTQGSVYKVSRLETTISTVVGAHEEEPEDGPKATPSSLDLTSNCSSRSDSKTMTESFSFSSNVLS
Melanocortin receptor 4 (Homo sapiens), sequence (P32245 whole entry): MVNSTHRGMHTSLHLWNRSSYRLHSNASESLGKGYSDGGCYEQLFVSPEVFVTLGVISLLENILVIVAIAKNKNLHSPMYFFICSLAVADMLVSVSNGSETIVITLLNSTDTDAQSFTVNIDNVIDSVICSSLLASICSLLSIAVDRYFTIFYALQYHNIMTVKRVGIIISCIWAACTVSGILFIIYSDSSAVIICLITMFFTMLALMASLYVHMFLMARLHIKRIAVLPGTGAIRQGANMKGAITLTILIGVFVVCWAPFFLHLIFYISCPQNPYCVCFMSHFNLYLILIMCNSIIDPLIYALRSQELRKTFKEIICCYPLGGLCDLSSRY
Galanin receptor type 1 (Homo sapiens), sequence (P47211 whole entry): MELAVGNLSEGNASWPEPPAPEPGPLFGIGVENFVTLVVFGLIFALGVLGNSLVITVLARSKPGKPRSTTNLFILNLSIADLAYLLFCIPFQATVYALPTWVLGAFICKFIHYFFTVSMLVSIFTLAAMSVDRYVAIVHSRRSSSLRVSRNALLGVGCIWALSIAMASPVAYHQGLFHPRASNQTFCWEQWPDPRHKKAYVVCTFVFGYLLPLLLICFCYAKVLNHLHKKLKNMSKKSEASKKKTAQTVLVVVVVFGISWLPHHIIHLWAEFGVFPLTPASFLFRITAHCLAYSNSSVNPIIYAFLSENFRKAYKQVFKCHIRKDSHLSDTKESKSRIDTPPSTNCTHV

| SMILES | inhibition [1] | Activity [2] | inhibition [3] | inhibition [4] | Activity [5] | Activity [6] | inhibition [7] | inhibition [8] | inhibition [9] | Activity [10] | inhibition [11] | inhibition [12] | inhibition [13] | inhibition [14] | inhibition [15] | inhibition [16] | inhibition [17] | inhibition [18] | inhibition [19] | inhibition [20] | also measured |
| --- | --- | --- | --- | --- | --- | --- | --- | --- | --- | --- | --- | --- | --- | --- | --- | --- | --- | --- | --- | --- | --- |
| Cc1cccc(C)c1OCCOCCN[C@@H](C)CO | 5.2% | inactive | -6.7% | -0.4% | inactive | inactive | 35.8% | 8.3% | 91.4% | Active | 11.1% | 12.3% | 28.3% | 54% | 9% | 37.2% | 11.1% | -4.4% | 4.6% | 47.4% | inhibition [21]: 16.2%; inhibition [22]: 51.7%; inhibition [23]: 4.8%; inhibition [24]: 4.6%; Activity [25]: inactive; Activity [26]: inactive; inhibition [27]: -0.8%; inhibition [28]: 3%; inhibition [29]: -2.2%; inhibition [30]: 57.4%; inhibition [31]: 4.4%; inhibition [32]: 78.8% |
| Cc1cccc(C)c1OCCOCCN[C@H](C)CO | 10.1% | inactive | -3.9% | -0.7% | inactive | inactive | 40.9% | 31.3% | 96.5% | Active | 12.6% | 29.4% | 32.3% | 29.3% | 5.3% | 20.8% | 4.8% | -3.4% | -7.6% | 34.7% | inhibition [21]: 24.5%; inhibition [22]: 17.3%; inhibition [23]: 3.5%; inhibition [24]: 5.1%; Activity [25]: inactive; Activity [26]: inactive; inhibition [27]: -3.2%; inhibition [28]: 14.9%; inhibition [29]: -1.7%; inhibition [30]: 44.1%; inhibition [31]: 8.5%; inhibition [32]: 89.4% |
